Measurements: ChEMBL document CHEMBL1255207, “Pyrazolobenzodiazepines: part I. Synthesis and SAR of a potent class of kinase inhibitors” (Bioorg Med Chem Lett, 2010)
Values belong to the compound of their own block, whether it stands above or below them. The source made the active and inactive calls. The rule behind the calls is not given here.

Tests used:
[1] = system: SW480; experiment: Cytotoxicity against human SW480 cells by MTT assay; assay type: functional, cell-based
Summary of the method: (§1)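 Antiproliferative IC50 was measured in human tumor lines: H460a (lung), HCT116, RKO and SW480 (colon), and MDA-MB435 (breast). Values are the mean of duplicate wells.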

[2] = target: Cyclin-dependent kinase 2/cyclin E (Homo sapiens, UniProt P24941); experiment: Inhibition of CDK2-cyclin E; assay type: protein-complex assay
Summary of the method: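 CDK2 was paired with cyclin E1. IC50 came from at least two replicates at each concentration.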

[3] = system: HCT-116; experiment: Cytotoxicity against human HCT116 cells by MTT assay; assay type: functional, cell-based; summary of the method: as §1
[4] = target: Focal adhesion kinase 1 (Homo sapiens, UniProt Q05397); experiment: Inhibition of FAK
Sequence of Focal adhesion kinase 1 (Q05397 whole entry): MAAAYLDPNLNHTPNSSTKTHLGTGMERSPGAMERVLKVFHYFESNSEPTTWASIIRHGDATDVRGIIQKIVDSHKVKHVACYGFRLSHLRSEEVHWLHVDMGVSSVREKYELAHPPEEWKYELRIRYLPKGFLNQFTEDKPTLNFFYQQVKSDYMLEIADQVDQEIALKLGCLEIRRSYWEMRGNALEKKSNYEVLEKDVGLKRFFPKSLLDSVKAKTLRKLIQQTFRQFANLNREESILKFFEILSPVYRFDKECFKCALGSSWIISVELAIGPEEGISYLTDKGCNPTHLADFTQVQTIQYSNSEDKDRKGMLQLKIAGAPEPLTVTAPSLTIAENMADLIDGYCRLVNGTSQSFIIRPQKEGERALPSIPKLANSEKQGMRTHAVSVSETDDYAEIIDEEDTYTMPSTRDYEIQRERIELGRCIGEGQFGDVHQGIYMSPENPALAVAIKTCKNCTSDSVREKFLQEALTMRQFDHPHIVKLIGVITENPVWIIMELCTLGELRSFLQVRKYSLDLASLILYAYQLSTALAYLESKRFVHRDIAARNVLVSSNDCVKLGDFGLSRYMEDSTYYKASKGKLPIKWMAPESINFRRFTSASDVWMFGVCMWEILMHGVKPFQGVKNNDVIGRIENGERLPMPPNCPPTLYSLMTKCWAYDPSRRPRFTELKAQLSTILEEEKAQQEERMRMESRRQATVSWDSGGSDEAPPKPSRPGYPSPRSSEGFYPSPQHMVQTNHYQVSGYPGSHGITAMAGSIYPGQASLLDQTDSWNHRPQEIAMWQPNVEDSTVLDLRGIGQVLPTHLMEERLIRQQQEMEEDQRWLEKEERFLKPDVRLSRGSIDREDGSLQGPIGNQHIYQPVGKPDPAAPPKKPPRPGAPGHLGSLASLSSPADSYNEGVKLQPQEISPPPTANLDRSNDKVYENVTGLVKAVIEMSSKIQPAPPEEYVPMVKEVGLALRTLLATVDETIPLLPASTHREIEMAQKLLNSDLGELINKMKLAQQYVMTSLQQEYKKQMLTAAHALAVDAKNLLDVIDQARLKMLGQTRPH

[5] = target: Proto-oncogene tyrosine-protein kinase Src (Homo sapiens, UniProt P12931); experiment: Inhibition of Src
Sequence of Proto-oncogene tyrosine-protein kinase Src (P12931 2-536 limits assumed): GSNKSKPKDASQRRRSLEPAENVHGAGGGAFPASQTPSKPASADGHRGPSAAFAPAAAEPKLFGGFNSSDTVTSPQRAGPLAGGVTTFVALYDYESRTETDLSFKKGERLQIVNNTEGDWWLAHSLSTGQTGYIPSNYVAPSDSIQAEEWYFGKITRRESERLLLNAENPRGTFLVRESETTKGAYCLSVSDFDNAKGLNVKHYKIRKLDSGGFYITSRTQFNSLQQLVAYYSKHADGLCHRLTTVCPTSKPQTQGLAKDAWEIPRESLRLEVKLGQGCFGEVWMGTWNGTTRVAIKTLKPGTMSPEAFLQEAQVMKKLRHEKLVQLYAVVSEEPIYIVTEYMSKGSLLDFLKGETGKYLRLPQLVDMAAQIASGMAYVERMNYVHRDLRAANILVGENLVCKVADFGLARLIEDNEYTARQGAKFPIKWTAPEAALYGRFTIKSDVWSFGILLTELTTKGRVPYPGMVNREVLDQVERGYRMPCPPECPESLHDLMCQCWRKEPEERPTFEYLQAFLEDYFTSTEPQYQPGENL

[6] = target: Vascular endothelial growth factor receptor 2 (Homo sapiens, UniProt P35968); experiment: Inhibition of KDR
Sequence of Vascular endothelial growth factor receptor 2 (P35968 whole entry): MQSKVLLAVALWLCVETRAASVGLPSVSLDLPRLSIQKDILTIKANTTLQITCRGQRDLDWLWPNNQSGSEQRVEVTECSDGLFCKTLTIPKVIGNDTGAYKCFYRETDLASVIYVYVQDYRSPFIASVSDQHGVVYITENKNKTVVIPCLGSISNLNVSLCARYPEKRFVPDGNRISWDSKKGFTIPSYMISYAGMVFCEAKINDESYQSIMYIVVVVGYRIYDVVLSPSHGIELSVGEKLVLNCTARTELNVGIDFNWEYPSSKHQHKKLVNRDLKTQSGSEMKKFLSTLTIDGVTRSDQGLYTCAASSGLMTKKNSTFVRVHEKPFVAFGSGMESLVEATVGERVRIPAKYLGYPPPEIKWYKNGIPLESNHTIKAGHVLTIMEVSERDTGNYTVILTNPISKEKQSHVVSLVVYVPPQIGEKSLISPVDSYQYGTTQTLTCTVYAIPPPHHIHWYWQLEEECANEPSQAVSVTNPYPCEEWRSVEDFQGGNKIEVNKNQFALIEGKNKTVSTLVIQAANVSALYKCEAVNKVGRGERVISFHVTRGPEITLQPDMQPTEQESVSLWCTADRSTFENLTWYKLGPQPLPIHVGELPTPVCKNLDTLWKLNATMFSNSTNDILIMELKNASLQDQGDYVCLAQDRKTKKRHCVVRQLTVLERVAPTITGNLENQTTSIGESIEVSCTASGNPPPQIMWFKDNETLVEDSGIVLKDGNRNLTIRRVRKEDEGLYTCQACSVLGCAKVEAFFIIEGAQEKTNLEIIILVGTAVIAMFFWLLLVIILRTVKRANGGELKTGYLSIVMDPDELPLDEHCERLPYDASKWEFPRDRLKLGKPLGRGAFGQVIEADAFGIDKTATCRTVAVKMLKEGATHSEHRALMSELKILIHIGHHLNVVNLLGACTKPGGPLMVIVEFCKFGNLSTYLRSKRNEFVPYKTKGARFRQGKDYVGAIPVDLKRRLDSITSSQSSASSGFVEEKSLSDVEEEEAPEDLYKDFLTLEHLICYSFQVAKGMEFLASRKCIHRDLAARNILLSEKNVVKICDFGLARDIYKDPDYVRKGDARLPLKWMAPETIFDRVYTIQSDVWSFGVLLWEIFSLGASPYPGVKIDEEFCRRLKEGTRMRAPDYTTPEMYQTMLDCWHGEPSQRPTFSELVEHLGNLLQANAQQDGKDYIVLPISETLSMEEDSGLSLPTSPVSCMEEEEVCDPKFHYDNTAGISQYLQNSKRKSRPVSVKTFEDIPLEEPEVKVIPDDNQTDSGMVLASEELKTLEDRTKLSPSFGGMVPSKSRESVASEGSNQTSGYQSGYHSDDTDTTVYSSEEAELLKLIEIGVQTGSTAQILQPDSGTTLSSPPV

[7] = Inhibition of FGFR
[8] = Inhibition of PDGFR
[9] = target: Epidermal growth factor receptor (Homo sapiens, UniProt P00533); experiment: Inhibition of EGFR
Sequence of Epidermal growth factor receptor (P00533 whole entry): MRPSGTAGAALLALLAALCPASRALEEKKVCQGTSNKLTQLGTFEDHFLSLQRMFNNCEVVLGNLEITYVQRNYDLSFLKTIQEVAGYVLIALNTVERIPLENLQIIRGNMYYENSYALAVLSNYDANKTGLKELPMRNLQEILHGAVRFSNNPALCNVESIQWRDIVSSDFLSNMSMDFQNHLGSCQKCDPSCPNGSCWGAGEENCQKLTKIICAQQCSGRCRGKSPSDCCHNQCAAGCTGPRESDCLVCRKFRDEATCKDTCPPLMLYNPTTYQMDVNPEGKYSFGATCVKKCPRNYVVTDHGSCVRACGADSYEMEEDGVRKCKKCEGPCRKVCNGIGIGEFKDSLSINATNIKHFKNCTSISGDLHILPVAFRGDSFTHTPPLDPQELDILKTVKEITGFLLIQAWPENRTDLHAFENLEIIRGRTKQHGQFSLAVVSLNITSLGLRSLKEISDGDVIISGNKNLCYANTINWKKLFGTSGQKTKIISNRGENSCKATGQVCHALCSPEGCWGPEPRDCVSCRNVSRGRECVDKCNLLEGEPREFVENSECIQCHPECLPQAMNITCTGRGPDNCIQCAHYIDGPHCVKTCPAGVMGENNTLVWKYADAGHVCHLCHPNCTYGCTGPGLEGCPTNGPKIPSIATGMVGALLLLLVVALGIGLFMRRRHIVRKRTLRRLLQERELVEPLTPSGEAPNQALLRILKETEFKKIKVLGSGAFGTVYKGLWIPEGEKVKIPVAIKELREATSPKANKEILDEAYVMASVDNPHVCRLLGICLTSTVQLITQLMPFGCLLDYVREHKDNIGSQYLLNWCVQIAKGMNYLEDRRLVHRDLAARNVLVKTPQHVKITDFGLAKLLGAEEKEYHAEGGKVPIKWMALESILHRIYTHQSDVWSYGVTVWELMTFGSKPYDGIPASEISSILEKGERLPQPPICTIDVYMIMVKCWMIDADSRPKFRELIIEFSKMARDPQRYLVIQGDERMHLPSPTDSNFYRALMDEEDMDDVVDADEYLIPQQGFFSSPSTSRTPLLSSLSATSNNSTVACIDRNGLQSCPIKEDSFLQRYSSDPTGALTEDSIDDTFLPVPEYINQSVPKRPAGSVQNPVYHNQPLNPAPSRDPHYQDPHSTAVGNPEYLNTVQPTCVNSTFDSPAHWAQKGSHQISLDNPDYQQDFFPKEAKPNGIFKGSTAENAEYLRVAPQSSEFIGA

[10] = system: NCI-H460; experiment: Cytotoxicity against human H460a cells by MTT assay; assay type: functional, cell-based; summary of the method: as §1
[11] = system: RKO; experiment: Cytotoxicity against human RKO cells by MTT assay; assay type: functional, cell-based; summary of the method: as §1
[12] = system: MDA-MB-435; experiment: Cytotoxicity against human MDA-MB-435 cells by MTT assay; assay type: functional, cell-based; summary of the method: as §1
[13] = system: CDK1-cyclin B (Homo sapiens); experiment: Inhibition of CDK1-cyclin B
[14] = target: CDK4-cyclin D1 (Homo sapiens); experiment: Inhibition of CDK4-cyclin D1
[15] = target: CDK1-cyclin A1 (Homo sapiens); experiment: Inhibition of CDK1-cyclin A1
[16] = target: CDK4-cyclin D1 (Homo sapiens); experiment: Inhibition of CDK4/Cyclin D1
[17] = system: SW480; experiment: Antitumor activity against human SW480 cells xenografted in mouse assessed as inhibition of tumor growth at 3.125 mg/kg, po bid for 20 days; assay type: functional; settings: SW480, 480 h
Summary of the method: (§2)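 SW480 tumor-bearing nude mice dosed per os by gavage (0.2 ml/animal) twice daily for 20 days at 3.125, 1.56 and 0.78 mg/kg, with vehicle b.i.d. control. Tumor growth was followed over days post-implant and expressed as %T/C and % inhibition, with p values. Body weight change was tracked over the study.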

[18] = system: SW480; experiment: Antitumor activity against human SW480 cells xenografted in mouse assessed as inhibition of tumor growth at 1.56 mg/kg, po bid for 20 days; assay type: functional; settings: SW480, 480 h; summary of the method: as §2
[19] = system: NCI-H460; experiment: Antitumor activity against human H460 cells xenografted in mouse assessed as inhibition of tumor growth administered as po bid for 20 days; assay type: functional, organism-based
[20] = system: LOX; experiment: Antitumor activity against human LOX cells xenografted in mouse assessed as inhibition of tumor growth administered as po bid for 20 days; assay type: functional, organism-based
[21] = system: LoVo; experiment: Antitumor activity against human LoVo cells xenografted in mouse assessed as inhibition of tumor growth administered as po bid for 20 days; assay type: functional, organism-based
[22] = system: A549; experiment: Antitumor activity against human A549 cells xenografted in mouse assessed as inhibition of tumor growth administered as po bid for 20 days; assay type: functional, organism-based
[23] = system: Mus musculus; experiment: Toxicity in human SW480 cells xenografted mouse assessed as mortality at 0.78 to 3.125 mg/kg, po bid for 20 days; assay type: organism-based; set-up: dose 0.78-3.125 mg/kg, route oral; settings: in vivo, 480 h
Summary of the method: (§3)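 SW480 tumour-bearing nude mice were dosed by oral gavage (0.2 ml/animal) at 3.125, 1.56 or 0.78 mg/kg b.i.d. for 20 days, against a vehicle b.i.d. group. Animals were watched for drug-related toxicity, with body weight and tumour growth followed over days after tumour cell implant.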

[24] = system: Mus musculus; experiment: Toxicity in human SW480 cells xenografted mouse assessed as overt signs at 0.78 to 3.125 mg/kg, po bid for 20 days; assay type: organism-based; set-up: dose 0.78-3.125 mg/kg, route oral; settings: in vivo, 480 h; summary of the method: as §3
[25] = system: Mus musculus; experiment: Toxicity in human SW480 cells xenografted mouse assessed as body weight gain at 0.78 to 3.125 mg/kg, po bid for 20 days; assay type: organism-based; set-up: dose 0.78-3.125 mg/kg, route oral; settings: in vivo, 480 h; summary of the method: as §2

SMILES: Cc1[nH]nc2c1N=C(c1ccccc1)c1cc(F)ccc1N2
IC50 [1]: 2200 nM
IC50 [2]: 93 nM

SMILES: NC(=O)c1[nH]nc2c1N=C(c1ccccc1Cl)c1cc([N+](=O)[O-])ccc1N2
IC50 [2]: 258 nM

SMILES: O=[N+]([O-])c1ccc2c(c1)C(c1ccccc1Cl)=Nc1c[nH]nc1N2
IC50 [1]: 6000 nM
IC50 [2]: 70 nM
IC50 [13]: 500 nM
IC50 [14]: 10000 nM

SMILES: N#Cc1ccc2c(c1)C(c1ccccc1F)=Nc1c[nH]nc1N2
IC50 [1]: 110 nM
IC50 [2]: 16 nM
IC50 [4]: 1200 nM
IC50 [5]: 5400 nM
IC50 [6]: 39 nM
IC50 [7]: 67 nM
IC50 [8]: 51 nM
IC50 [9]: 10900 nM
IC50 [15]: 139 nM
IC50 [16]: 520 nM

SMILES: O=[N+]([O-])c1ccc2c(c1)C(c1ccccc1Cl)=Nc1c(n[nH]c1CO)N2
IC50 [1]: 240 nM
IC50 [2]: 238 nM

SMILES: Cc1[nH]nc2c1N=C(c1ccccc1Cl)c1cc([N+](=O)[O-])ccc1N2
IC50 [1]: 160 nM
IC50 [2]: 35 nM
IC50 [4]: 6900 nM
IC50 [5]: > 60000 nM
IC50 [6]: 72 nM
IC50 [7]: 100 nM
IC50 [8]: 83 nM
IC50 [9]: > 10000 nM

SMILES: O=[N+]([O-])c1ccc2c(c1)C(c1ccccc1Cl)=Nc1c(n[nH]c1-c1ccncc1)N2
IC50 [1]: 12000 nM
IC50 [2]: 50 nM

SMILES: CC(C)c1[nH]nc2c1N=C(c1ccccc1Cl)c1cc([N+](=O)[O-])ccc1N2
IC50 [1]: 640 nM
IC50 [2]: 10 nM

SMILES: Nc1ccc2c(c1)C(c1ccccc1Cl)=Nc1c[nH]nc1N2
IC50 [3]: 1020 nM
IC50 [1]: 500 nM
IC50 [2]: 88 nM
IC50 [4]: 150 nM
IC50 [5]: 1840 nM
IC50 [6]: 34 nM
IC50 [7]: 50 nM
IC50 [8]: 15 nM
IC50 [9]: 989 nM
IC50 [10]: 1070 nM
IC50 [11]: 310 nM
IC50 [12]: 950 nM
inhibition in vivo at 3.125 mg/kg [17]: 93%
inhibition in vivo at 1.56 mg/kg [18]: 70%
inhibition [19]: Active
inhibition [20]: Active
inhibition [21]: Active
inhibition [22]: Active
Activity [23]: Non-toxic
Activity [24]: Non-toxic
Activity [25]: 9%

SMILES: O=[N+]([O-])c1ccc2c(c1)C(c1ccccc1Cl)=Nc1c(n[nH]c1-c1cccnc1)N2
IC50 [1]: 26000 nM
IC50 [2]: 300 nM

SMILES: Cc1[nH]nc2c1N=C(c1ccccc1F)c1cc(F)ccc1N2
IC50 [1]: 700 nM
IC50 [2]: 40 nM

More lines, main results first:

IC50 [2]: 38 nM
IC50 [4]: 180 nM
IC50 [5]: 930 nM
IC50 [6]: 33 nM
IC50 [7]: 45 nM
IC50 [8]: 23 nM
IC50 [9]: 726 nM
SMILES: CC(=O)Nc1ccc2c(c1)C(c1ccccc1Cl)=Nc1c[nH]nc1N2
IC50 [3]: 460 nM
IC50 [1]: 700 nM
IC50 [10]: 550 nM
IC50 [11]: 793 nM
IC50 [12]: 794 nM

IC50 [2]: 115 nM
SMILES: Cc1[nH]nc2c1N=C(c1ccccc1)c1ccccc1N2
IC50 [1]: 1500 nM

IC50 [2]: 210 nM
SMILES: O=[N+]([O-])c1ccc2c(c1)C(c1ccccc1Cl)=Nc1c(n[nH]c1-c1ccccc1)N2
IC50 [1]: 18000 nM

IC50 [2]: 105 nM
SMILES: Cc1[nH]nc2c1N=C(c1ccccc1Cl)c1ccccc1N2
IC50 [1]: 3800 nM

IC50 [2]: 232 nM
SMILES: O=[N+]([O-])c1ccc2c(c1)C(c1ccccc1Cl)=Nc1c(n[nH]c1C(F)(F)F)N2

IC50 [2]: 2000 nM
IC50 [13]: 10000 nM
IC50 [14]: > 30000 nM
SMILES: Nc1n[nH]c2nc(-c3cccs3)cc(C(F)(F)F)c12
IC50 [1]: 6000 nM

IC50 [2]: 20 nM
SMILES: O=[N+]([O-])c1ccc2c(c1)C(c1ccccc1Cl)=Nc1c(n[nH]c1-c1ccc[nH]1)N2
IC50 [1]: 5300 nM

IC50 [2]: 5000 nM
SMILES: O=[N+]([O-])c1ccc2c(c1)C(c1ccccc1Cl)=Nc1c(n[nH]c1CCc1ccccc1)N2
IC50 [1]: 15000 nM

IC50 [2]: 64 nM
SMILES: Cc1[nH]nc2c1N=C(c1ccccc1F)c1ccccc1N2
IC50 [1]: 400 nM
